Source: PubChem BioAssay
KCNK9 inh: inhibitors of human KCNK9 two-pore domain potassium channel. B-score at 10 µM. HEK293 KCNK9, FluxOR thallium flux fluorescence; active compounds read low. AID 488922. Q9NPC2. actives 1.2% (n = 310,000);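 active means ratio B-score over 3 SD below the library mean, with starting fluorescence within 5 SD of its mean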;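 further: negative B-score means less thallium flux so channel inhibition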
KCNQ1 inh: human KCNQ1 channel inhibition. actives 1.3% (n = 310,000). CHO-K1 KCNQ1, FluxOR thallium flux fluorescence; active compounds read high. P51787. B-score at 10 µM. AID 2642;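 active means compounds whose thallium flux B-score, printed positive for inhibition, exceeds three library SD while starting fluorescence stays within three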;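 further: channel opened by potassium depolarization with thallium stimulus after 20 min compound exposure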
KCNK3 inh: human KCNK3 channel inhibition, primary screen | CHO-KCNK3 thallium flux, FluxOR fluorescence; active compounds read low | actives 0.84% (n = 340,000) | AID 602410 | O14649 | B-score at 10 µM;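 active means B-score under library mean minus 4 SD, starting fluorescence ratio at most library mean plus 5 SD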;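 further: more negative B-score means stronger inhibition of thallium flux through KCNK3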
KCNQ1 pot: potentiates or activates the human KCNQ1 potassium channel. P51787. actives 0.35% (n = 310,000). B-score at 10 µM. CHO-K1 KCNQ1, thallium flux FluxOR fluorescence; active compounds read high. AID 2648;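 active means fluorescence ratio B-score, a plate-corrected score, at least three library SD, with initial intensity B-score within 5 SD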
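Schedule – 37 °C overnight plating, 90-min dark dye load, 20-min compound pretreatment · System – stable KCNQ1 CHO-K1 line · Probe or stimulus – thallium- and potassium-containing depolarizing buffer · Measured by – kinetic FluxOR fluorescence, 10 s baseline plus 110 s post-stimulus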
hERG rescue: shields human hERG channel from block by proarrhythmic agents; AID 1511; actives 0.51% (n = 310,000); CHO-hERG, FluxOR thallium flux, dofetilide IC70 present; activation (rescue from dofetilide block), less the hit threshold, % at 10 µM;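 active means activation above the mean of controls blocked by dofetilide plus 5 SD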;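 further: thallium influx through hERG after potassium depolarization seen as dye fluorescence rise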
Target sequence (Q12809 whole entry, looked up): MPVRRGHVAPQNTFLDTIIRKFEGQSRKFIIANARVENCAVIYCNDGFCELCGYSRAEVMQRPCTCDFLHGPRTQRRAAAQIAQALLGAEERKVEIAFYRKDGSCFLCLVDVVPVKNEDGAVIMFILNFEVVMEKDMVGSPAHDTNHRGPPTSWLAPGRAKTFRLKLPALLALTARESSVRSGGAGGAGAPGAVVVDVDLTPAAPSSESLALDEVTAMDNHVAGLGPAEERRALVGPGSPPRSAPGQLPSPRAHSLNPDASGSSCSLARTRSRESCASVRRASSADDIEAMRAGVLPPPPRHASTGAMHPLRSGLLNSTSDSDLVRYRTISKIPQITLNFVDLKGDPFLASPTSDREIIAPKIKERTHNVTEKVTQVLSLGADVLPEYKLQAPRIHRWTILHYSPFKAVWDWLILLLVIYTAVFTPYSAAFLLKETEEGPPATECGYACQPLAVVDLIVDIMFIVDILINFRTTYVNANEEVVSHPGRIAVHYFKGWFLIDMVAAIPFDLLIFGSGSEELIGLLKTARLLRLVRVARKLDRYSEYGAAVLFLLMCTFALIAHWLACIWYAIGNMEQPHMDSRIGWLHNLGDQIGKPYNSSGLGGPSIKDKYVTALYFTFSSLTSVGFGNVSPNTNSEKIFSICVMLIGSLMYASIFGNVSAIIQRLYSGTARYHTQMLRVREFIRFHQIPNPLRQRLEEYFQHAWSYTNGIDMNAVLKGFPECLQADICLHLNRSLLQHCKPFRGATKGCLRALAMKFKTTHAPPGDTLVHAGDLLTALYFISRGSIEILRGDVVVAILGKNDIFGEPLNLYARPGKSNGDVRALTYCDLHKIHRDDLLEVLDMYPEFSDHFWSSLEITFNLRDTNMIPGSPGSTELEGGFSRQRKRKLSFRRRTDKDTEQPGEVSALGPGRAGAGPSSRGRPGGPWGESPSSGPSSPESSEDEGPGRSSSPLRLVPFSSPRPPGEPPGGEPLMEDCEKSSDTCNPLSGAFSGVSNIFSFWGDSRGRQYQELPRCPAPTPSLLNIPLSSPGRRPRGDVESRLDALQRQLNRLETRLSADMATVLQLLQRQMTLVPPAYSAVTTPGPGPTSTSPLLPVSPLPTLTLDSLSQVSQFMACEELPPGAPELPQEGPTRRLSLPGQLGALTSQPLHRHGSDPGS
KCNK3 confirm: human KCNK3 channel inhibition, confirmation assay. shares compounds with KCNK3 inh. CHO-KCNK3 thallium flux, FluxOR fluorescence; 0% buffer, 100% carvedilol maximal block. actives 99% (n = 2,400). AID 651638. ratio percent of control, % at 10 µM;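 active means ratio percent of control, averaged over triplicates, above buffer control mean plus 5 SD, cut at about 64% in these data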;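 further: ratio is the fluorescence rise from min to max over baseline after thallium stimulus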
KCNK3 uninduced: counter-screen for KCNK3 inhibitors: effect in non-induced cells. thallium flux ratio (lower = more inhibition) at 10 µM. non-induced KCNK3 parental cells, FluxOR thallium flux; active compounds read low. actives 40% (n = 2,400). shares compounds with KCNK3 inh;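 active means thallium flux ratio, averaged over three wells, more than 5 SD below the buffer control mean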;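 further: host cells are CHO cells without KCNK3 induction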
Hits are given with their value; - = inactive; . = no result given. Hits are enriched below; roughly 3.1% of the tested compounds scored in any of these assays.

SMILES | KCNK9 inh | KCNQ1 inh | KCNK3 inh | KCNQ1 pot | hERG rescue | KCNK3 confirm | KCNK3 uninduced
COc1cccc(OC)c1OCC(O)CN1CCN(c2ccccc2F)CC1 (centres undefined) | - | - | - | - | - | . | .
COc1ccc(C(=O)Nc2ccc(C)cn2)cc1S(=O)(=O)N1CCCc2ccccc21 | - | - | - | - | - | . | .
CCCSc1nc(N2CCOCC2)c2c(c1C#N)CCCC2 | - | - | -12 | - | - | 112 | 0.15
CCOc1ccccc1NC(=O)C(OC(=O)c1ccc(NC(=O)CC#N)cc1)c1ccccc1 (centres undefined) | - | 8 | -10.2 | - | - | 124.7 | 0.134
O=S1(=O)c2ccccc2OC(COCc2ccccc2)CN1Cc1ccccc1 (centres undefined) | . | . | - | . | . | . | .
COc1ccc(C(C)=O)cc1COc1ccc(F)cc1 | - | - | -9.23 | - | - | 115.0 | -
Cc1ccc(NC(=O)c2ccc(Cl)c(S(=O)(=O)N3CCc4ccccc43)c2)nc1 | . | . | -12 | . | . | 144 | 0.13
Cc1cccc(OCc2cc(-c3ccccc3)no2)c1C | - | - | - | - | - | . | .
O=[N+]([O-])c1ccc(-c2ccc(/C=N/Nc3nc(N4CCCC4)nc(N4CCCC4)n3)o2)cc1 | - | 7 | -9.8 | - | - | 141 | 0.11
Cc1ccc(C(=O)OCCOc2cccc(Cl)c2)cc1S(=O)(=O)N1CCOCC1 | - | - | -12 | - | - | 94 | 0.15
CC(=O)c1cccc(OCC(O)CN2CCN(C(=O)c3ccco3)CC2)c1 (centres undefined) | - | - | - | - | - | . | .
COc1ccc(/C=N\NC(=O)c2ccccc2F)cc1COc1ccc(F)cc1 | - | - | - | - | - | . | .
O=C(OC(c1ccccc1)c1nccc2ccccc12)c1ccccc1 (centres undefined) | . | . | -11 | . | . | 105 | 0.14
O=C1CCN(Cc2ccco2)C(=S)N1 | . | . | - | . | . | . | .
Cc1ccc(-c2csc(NC(=O)CSc3nc(C)cc(=O)[nH]3)n2)cc1 | - | - | . | - | - | . | .
Cc1cc(NS(=O)(=O)c2ccc(NC(=O)Cc3ccc([N+](=O)[O-])cc3)cc2)nc(C)n1 | . | . | - | . | . | . | .
O=C(C1CCCN(S(=O)(=O)c2cccc3nsnc23)C1)N1CC=C(c2ccccc2)CC1 (centres undefined) | . | . | -15 | . | . | 115 | -
COC(=O)Cc1c[nH]c2cccc(OCC(O)CN(Cc3ccccc3)C(C)C)c12 (centres undefined) | -7.9 | - | -8.9 | - | - | 100 | -
Cc1cc(O)c(C(C)C)cc1NC(=S)Nc1cc(C(C)C)c(O)cc1C | . | . | - | . | . | . | .
CCSc1nc(-c2ccc(OC)cc2)ccc1C#N | - | - | -8.8 | - | - | 113 | -
COc1ccccc1C(CC(=O)Nc1nccs1)c1ccco1 (centres undefined) | - | - | - | - | - | . | .
CCCCc1nc(NCCNC(=O)c2ccccc2)c(C#N)c2c1CSC(C)(C)C2 | - | - | -10 | - | - | 136 | 0.11
COc1cccc(-n2cnnc2SC(C)C(=O)NC2CCCC2)c1 (centres undefined) | . | . | - | . | . | . | .
CCOC(=O)c1ccccc1NC(=O)COC(=O)CC1CCCCC1 | - | - | -9.68 | - | - | 105.3 | 0.151
CN(CC(=O)Nc1ccccc1Br)C(=O)c1cccnc1Nc1cccc(C(F)(F)F)c1 | - | - | -12.5 | - | - | 126.0 | 0.132
SMILES | KCNK9 inh | KCNQ1 inh | KCNK3 inh | KCNQ1 pot | hERG rescue | KCNK3 confirm | KCNK3 uninduced
O=C1c2cccc3cccc(c23)C(=O)N1CC1CCN(CC(O)COc2ccc3ccccc3c2)CC1 (centres undefined) | - | - | -9.86 | - | - | 101.3 | 0.15
COc1ccc(NC(=O)COc2cccc(-n3cnnn3)c2)cc1Cl | - | - | - | - | - | . | .
Cc1ccc(NC(=O)c2ccc(OC(=O)COc3ccc(Cl)cc3C)cc2)cc1 | - | - | - | - | - | . | .
Cc1ccc(NC(=O)CN2C(=O)NC(Cc3c[nH]c4ccccc34)C2=O)cc1 (centres undefined) | . | . | - | . | . | . | .
O=C(Nc1cccnc1Cl)c1ccc(Cl)cc1 | - | - | - | - | - | . | .
Cc1cccc(CC(C)NC(=O)c2cc(COc3ccc(C)c(C)c3)on2)n1 (centres undefined) | - | - | - | - | - | . | .
COc1ccc2nc(NNC(=O)c3cc(=O)c4ccccc4o3)sc2c1 | - | - | - | - | - | . | .
CCOC(=O)C1=C(C)N=C2c3ccccc3C(=O)C2C1c1ccccc1 (centres undefined) | - | - | -8.9 | - | - | 102 | -
O=C(Nc1ccc2nc(C3CC3)n(Cc3ccc(F)cc3)c(=O)c2c1)c1ccco1 | - | - | -9.9 | - | - | 89 | -
CCC(C(=O)NC(C)(C)C)N(Cc1ccccc1Cl)C(=O)c1snc(C(N)=O)c1N (centres undefined) | - | - | - | - | - | . | .
COc1cccc(NC(=O)Nc2ccncc2)c1 | - | - | - | - | - | . | .
Cc1sc2nc(SCc3nc(-c4cccs4)no3)n(-c3ccccc3)c(=O)c2c1C | -7.7 | - | -12 | - | - | 109 | -
O=C(O)c1cccc2cccc(-c3c4ccc(=O)c(O)c-4oc4c(O)c(O)ccc34)c12 | . | . | - | . | . | . | .
Cc1ccc(N2CCN(c3ncccc3[N+](=O)[O-])CC2)c(C)c1 | - | - | -8.8 | - | - | 108.3 | 0.152
O=C1C(Cl)=C(N2CCCCCC2)C(=O)N1c1ccccc1 | - | - | - | - | - | . | .
C(=N\N(c1ccccc1)c1ccccc1)/c1ccccn1 | - | - | -9.88 | - | - | 132.7 | 0.124
COC(=O)c1cccc(Cn2c(Cl)c(/C=N/NC(=O)c3ccco3)sc2=O)c1 | - | - | - | - | - | . | .
O=C(Nc1cccc(-c2cn3ccccc3n2)c1)c1ccccc1 | - | - | -12 | - | - | 112 | -
CC(=O)Nc1ccc(NC(=O)CN(c2ccc([N+](=O)[O-])cc2)S(=O)(=O)c2ccccc2)cc1 | - | - | - | - | - | . | .
O=C1NC(c2ccccc2)=NC1(NS(=O)(=O)c1ccccc1)C(F)(F)F (centres undefined) | - | - | - | - | - | . | .
O=C1CCCN1c1ccc(S(=O)(=O)NCCOc2ccccc2)cc1 | - | - | - | - | - | . | .
Cc1cc(NC(=O)c2cc3cccc([N+](=O)[O-])c3[nH]2)ccc1F | - | 11 | -13.2 | - | - | 126.0 | 0.144
COc1ccc(C(=O)COc2ccccc2C(=O)Nc2ccccc2)cc1 | - | - | -9.8 | - | - | 108 | 0.16
CC(C)(C)c1ccc(/C=C/C(=O)N2CCCCC2)cc1 | - | - | -8.85 | - | - | 107.7 | -
CNC(=O)c1cccnc1Nc1cccc(C(F)(F)F)c1 | - | - | - | - | - | . | .
CC(C)[C@H](NS(=O)(=O)c1cccc(C(F)(F)F)c1)C(=O)OCC(=O)NC(=O)NCc1ccco1 | . | . | - | . | . | . | .
O=C(Nc1ccccc1)c1sccc1Oc1ccc([N+](=O)[O-])cc1F | - | - | -9 | - | - | 113 | -
